Converted amounts (≈) assume the structure as drawn. The source made the active and inactive calls. The rule behind the calls is not given here.

The record followed here is ChEMBL document CHEMBL3228031, “Prodrugs of 9-(beta-D-arabinofuranosyl)adenine 2. Synthesis and evaluation of a number of 2',3'- and 3',5'-di-O-acyl derivatives” (J Med Chem, 1979).

The test system of data set [1] is Human alphaherpesvirus 1. Description: Antiviral activity against Herpes simplex virus 1 assessed as plaque reduction at 0.18 x 10^-5 M by cell-based assay relative to control. The class given is functional. Summed up:
(§1)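 HSV-1 plaque-reduction assay by the Hsiung–Melnick procedure. Challenge was 125-300 plaque-forming units. An ara-A control was run alongside each sample at the same molar concentration with an identical virus challenge. Data were confirmed by duplicate assay (±10%).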

In data set [2] the test system is Human alphaherpesvirus 1. Description: Antiviral activity against Herpes simplex virus 1 assessed as plaque reduction at 1.76 x 10^-5 M by cell-based assay relative to control. The format is functional. Summed up:
as §1

Data set [3] deals with Human alphaherpesvirus 1. Kind of data set: Antiviral activity against Herpes simplex virus 1 assessed as plaque reduction at 1.76 x 10^-5 M by cell-based assay relative to vidarabine. The class given is functional. Summed up:
as §1

A further data set concerns the target T1, Adenosine deaminase (Bos taurus, UniProt P56658).
T1 sequence (P56658 whole entry): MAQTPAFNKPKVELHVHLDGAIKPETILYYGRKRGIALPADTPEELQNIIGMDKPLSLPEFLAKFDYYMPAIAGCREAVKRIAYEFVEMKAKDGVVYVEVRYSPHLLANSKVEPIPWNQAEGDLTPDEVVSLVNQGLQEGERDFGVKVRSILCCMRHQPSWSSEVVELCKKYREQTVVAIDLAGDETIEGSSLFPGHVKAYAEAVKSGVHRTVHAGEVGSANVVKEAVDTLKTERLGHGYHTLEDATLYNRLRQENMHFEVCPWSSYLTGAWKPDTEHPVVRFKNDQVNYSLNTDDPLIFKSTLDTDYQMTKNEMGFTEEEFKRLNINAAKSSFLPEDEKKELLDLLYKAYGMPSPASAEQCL
Description: Activity of calf mucosal adenosine deaminase assessed as enzyme-mediated drug metabolism by liquid chromatographic analysis. The format is ADME. The conditions noted are these: cattle. An outline of the steps: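 Drug exposed to the deaminase, with enzyme level also raised 10- and 100-fold. Reaction mixtures analysed by reverse-phase C18 LC (aqueous acetonitrile eluent, 254-nm UV detection) for unchanged substrate.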

Data set [4] in a line: Aqueous solubility of the compound at pH 7. The format is physicochemical.
Data set [5] has as its system Human alphaherpesvirus 1. Description: Antiviral activity against Herpes simplex virus 1 assessed as plaque reduction at 0.18 x 10^-5 M by cell-based assay relative to vidarabine. The format is functional. Summed up: as §1
Data set [6] has as its system Human alphaherpesvirus 1. Description: Antiviral activity against Herpes simplex virus 1 assessed as plaque reduction at 1.75 x 10^-5 M by cell-based assay relative to vidarabine. The class given is functional. An outline of the steps:
as §1

Data set [7] relates to Human alphaherpesvirus 1. Kind of data set: Antiviral activity against Herpes simplex virus 1 assessed as plaque reduction at 1.75 x 10^-5 M by cell-based assay relative to control. The format is functional. An outline of the steps: as §1
Data set [8] relates to Human alphaherpesvirus 2. Kind of data set: Antiviral activity against Herpes simplex virus 2 Magill infected in guinea pig assessed as prevention of vaginal discharge at 3% compound concentration treated intravaginally bid for 4 days measured on day 16 post-infection. The class given is functional, organism-based. Summed up:
(§2)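 Animals were infected intravaginally with 1 × 10^2.82 PFU in 0.1 mL. Drug ointments were given intravaginally starting 4 h postinfection, then twice daily for 4 days, filling the vagina. Clinical signs were scored as animals positive/infected. Cure meant no symptoms, or symptoms healed by day 16 postinfection; it was reported as cured/infected.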

The subject of data set [9] is Human alphaherpesvirus 2. Kind of data set: Antiviral activity against Herpes simplex virus 2 Magill infected in guinea pig assessed as prevention of death at 3% compound concentration treated intravaginally bid for 4 days measured on day 16 post-infection. The format is functional, organism-based. An outline of the steps: as §2
Data set [10] has as its system Human alphaherpesvirus 2. Description: Antiviral activity against Herpes simplex virus 2 Magill infected in guinea pig assessed as prevention of vesiculation of labia and vulva at 3% compound concentration treated intravaginally bid for 4 days measured on day 16 post-infection. The format is functional, organism-based. Summed up: as §2
Data set [11] relates to Human alphaherpesvirus 2. Description: Antiviral activity against Herpes simplex virus 2 Magill infected in guinea pig assessed as prevention of inflammation at 3% compound concentration treated intravaginally bid for 4 days measured on day 16 post-infection. The class given is functional, organism-based. Summed up: as §2
Data set [12] concerns Human alphaherpesvirus 2. Kind of data set: Antiviral activity against Herpes simplex virus 2 Magill infected in guinea pig assessed as prevention of vulvo-vaginal swelling at 3% compound concentration treated intravaginally bid for 4 days measured on day 16 post-infection. The class given is functional, organism-based. An outline of the steps:
as §2

Data set [13] is filed under the species Cavia porcellus. Kind of data set: Toxicity in albino guinea pig assessed as development of erythema at 3% compound concentration treated intravaginally bid for 4 days. The format is organism-based. The following applies: in vivo, other, 96 h. An outline of the steps: (§3)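 Uninfected control animals received drug ointment intravaginally (topical), twice daily for 4 days, in an amount enough to fill the vagina.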

Data set [14] relates to Human alphaherpesvirus 1. Kind of data set: Antiviral activity against Herpes simplex virus 1 assessed as plaque reduction at 1.83 x 10^-5 M by cell-based assay relative to control. The format is functional. An outline of the steps:
as §1

The subject of data set [15] is Human alphaherpesvirus 2. Description: Antiviral activity against Herpes simplex virus 2 Magill infected in guinea pig assessed as prevention of paralysis at 3% compound concentration treated intravaginally bid for 4 days measured on day 16 post-infection. The class given is functional, organism-based. An outline of the steps:
as §2

The species named for data set [16] is Cavia porcellus. Kind of data set: Toxicity in albino guinea pig assessed as death at 3% compound concentration treated intravaginally bid for 4 days. The format is organism-based. The conditions noted are these: in vivo, other, 96 h. Summed up: as §3
In data set [17] the test system is Human alphaherpesvirus 1. Description: Antiviral activity against Herpes simplex virus 1 assessed as plaque reduction at 1.83 x 10^-5 M by cell-based assay relative to vidarabine. The class given is functional. The following applies: Human alphaherpesvirus 1, read-out: INH. An outline of the steps: as §1
The subject of data set [18] is Human alphaherpesvirus 1. Kind of data set: Antiviral activity against Herpes simplex virus 1 assessed as plaque reduction at 0.17 x 10^-5 M by cell-based assay relative to control. The format is functional. Summed up:
as §1

Data set [19] relates to Human alphaherpesvirus 1. Kind of data set: Antiviral activity against Herpes simplex virus 1 assessed as plaque reduction at 1.71 x 10^-5 M by cell-based assay relative to vidarabine. The class given is functional. Summed up:
as §1

The subject of data set [20] is Human alphaherpesvirus 1. Kind of data set: Antiviral activity against Herpes simplex virus 1 assessed as plaque reduction at 0.17 x 10^-5 M by cell-based assay relative to vidarabine. The class given is functional. An outline of the steps: as §1
Data set [21] relates to Human alphaherpesvirus 2. Description: Antiviral activity against Herpes simplex virus 2 Magill infected in guinea pig assessed as cured animal at 3% compound concentration treated intravaginally bid for 4 days measured on day 16 post-infection. The class given is functional, organism-based. An outline of the steps: as §2
The species named for data set [22] is Cavia porcellus. Kind of data set: Toxicity in albino guinea pig assessed as occurrence of irritation at 3% compound concentration treated intravaginally bid for 4 days. The conditions noted are these: in vivo, other, 96 h. The format is organism-based.
Data set [23] has as its system Human alphaherpesvirus 1. Description: Antiviral activity against Herpes simplex virus 1 assessed as plaque reduction at 0.53 x 10^-5 M by cell-based assay relative to vidarabine. The class given is functional. Summed up: as §1
For data set [24], the system named is Human alphaherpesvirus 1. Kind of data set: Antiviral activity against Herpes simplex virus 1 assessed as plaque reduction at 0.53 x 10^-5 M by cell-based assay relative to control. The class given is functional. The following applies: Human alphaherpesvirus 1, read-out: INH. Summed up:
as §1

For `CCC(=O)O[C@H]1[C@H](O)[C@@H](CO)O[C@H]1n1cnc2c(N)ncnc21`, the inhibition at 1.8 µM turned out to be 4% with Human alphaherpesvirus 1 [1] and 36% in the data set on Human alphaherpesvirus 1 [5]. The inhibition at 17.6 µM with Human alphaherpesvirus 1 [2] came to 35%; with Human alphaherpesvirus 1 [3], 88%. Moreover, the Stability result on Adenosine deaminase is on record as “Stable”. Besides, the solubility result in data set [4] (buffer) is “soluble”.

As for `CC(C)C(=O)OC[C@H]1O[C@@H](n2cnc3c(N)ncnc32)[C@@H](O)[C@@H]1OC(=O)C(C)C`, the inhibition at 17.5 µM with Human alphaherpesvirus 1 [6] is 90%; with Human alphaherpesvirus 1 [7] it was 0%. In addition, at Adenosine deaminase, the Stability result is “Stable”. In addition, the solubility in data set [4] (aqueous, read-out: solubility) was determined as 20 µg/mL (≈ 0.0491 mM).

Turning to `CCC(=O)O[C@H]1[C@H](OC(=O)CC)[C@@H](CO)O[C@H]1n1cnc2c(N)ncnc21`, the result in the data set with Human alphaherpesvirus 2 [8], in the data set with Human alphaherpesvirus 2 [9], in the data set on Human alphaherpesvirus 2 [10], in the data set with Human alphaherpesvirus 2 [11], with Human alphaherpesvirus 2 [12] and in the data set on Human alphaherpesvirus 2 [15] was Active. Further, the Activity entry in the data set filed under Cavia porcellus [13] and in the data set listed under Cavia porcellus [16] was “Toxic” in each case. Besides, the figures for the inhibition at 18.3 µM in the data set on Human alphaherpesvirus 1 [14] and in the data set with Human alphaherpesvirus 1 [17] were 15% and 90%, respectively. Moreover, on Adenosine deaminase, the Stability result is listed as “Stable”. In addition, the solubility in data set [4] (aqueous, read-out: solubility) is 4500 µg/mL (≈ 11.9 mM). For the same compound, in the data set with Human alphaherpesvirus 1 [5], the inhibition at 1.8 µM was 60%.

On to `CC(=O)O[C@H]1[C@H](O)[C@@H](CO)O[C@H]1n1cnc2c(N)ncnc21`, for which the results for the inhibition at 1.7 µM in the data set on Human alphaherpesvirus 1 [18] and in the data set with Human alphaherpesvirus 1 [20] were 0% and 60%, respectively. For the same compound, the inhibition at 17.1 µM in the data set on Human alphaherpesvirus 1 [19] was 90%. Besides, the Stability result on Adenosine deaminase was “Stable”. Further, the solubility result in data set [4] (buffer) is listed as “soluble”.

As to `CC(=O)O[C@H]1[C@H](OC(C)=O)[C@@H](CO)O[C@H]1n1cnc2c(N)ncnc21`, the inhibition at 1.8 µM was 0% in the data set with Human alphaherpesvirus 1 [1] and 40% in the data set on Human alphaherpesvirus 1 [5]. Also, the outcome with Human alphaherpesvirus 2 [21], in the data set with Human alphaherpesvirus 2 [8], in the data set on Human alphaherpesvirus 2 [9], in the data set with Human alphaherpesvirus 2 [10], in the data set on Human alphaherpesvirus 2 [11] and in the data set on Human alphaherpesvirus 2 [12] was Active. The result in the data set with Human alphaherpesvirus 2 [15] was Active. The inhibition at 17.5 µM in the data set with Human alphaherpesvirus 1 [6] came to 100%; in the data set on Human alphaherpesvirus 1 [7], 68%. Besides, the Stability entry at Adenosine deaminase is on record as “Stable”. Also, the solubility in data set [4] (aqueous, read-out: solubility) was 33000 µg/mL (≈ 93.9 mM). The Activity entry in the data set listed under Cavia porcellus [22] is given as “Non-toxic”.

Regarding `CCC(=O)OC[C@H]1O[C@@H](n2cnc3c(N)ncnc32)[C@@H](O)[C@@H]1OC(=O)CC`, the inhibition at 1.8 µM in the data set on Human alphaherpesvirus 1 [1] amounted to 0%; in the data set with Human alphaherpesvirus 1 [5], 23%. The inhibition at 17.6 µM in the data set with Human alphaherpesvirus 1 [3] was 76%. Moreover, the Stability result at Adenosine deaminase is listed as “Stable”. In data set [4] (aqueous, read-out: solubility), the solubility stood at 2300 µg/mL (≈ 6.06 mM).

Regarding `CC(C)C(=O)O[C@H]1[C@H](OC(=O)C(C)C)[C@@H](CO)O[C@H]1n1cnc2c(N)ncnc21`, the inhibition at 5.3 µM in the data set on Human alphaherpesvirus 1 [23] worked out at 73%; with Human alphaherpesvirus 1 [24] it was 0%. For the same compound, in the data set with Human alphaherpesvirus 1 [19], the inhibition at 17.1 µM stood at 90%. Besides, the Stability entry on Adenosine deaminase was “Stable”. Also, the solubility in [4] (aqueous, read-out: solubility) came to 420 µg/mL (≈ 1.03 mM).
